System: HEK-293T
Assay: Multiplex assay against HEK293T
Format: toxicity, cell-based
Details: human
Summary of the method: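 On a CQ1 microscope at 37°C and 5% CO2, live cells were imaged after compound addition. They had been stained at seeding with Hoechst33342, BioTracker Green Microtubule Cytoskeleton Dye, MitoTracker Red and Annexin V Alexa Fluor 680. CellPathfinder machine-learning gating assigned cells to Hoechst high-intensity objects or normal cells, normal cells to healthy, pyknosed or fragmented nuclei, and pyknosed cells to mitotic or apoptotic. Tubulin, mitochondrial-mass and membrane-permeability phenotypes are per cents of healthy-nucleus cells.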

[1] = 12 h, 1 µM, compound concentration 1 uM, replicate 1
[2] = 12 h, 1 µM, compound concentration 1 uM, replicate 2
[3] = 12 h, 10 µM, compound concentration 10 uM, replicate 1
[4] = 12 h, 10 µM, compound concentration 10 uM, replicate 2
[5] = 24 h, 1 µM, compound concentration 1 uM, replicate 1
[6] = 24 h, 1 µM, compound concentration 1 uM, replicate 2
[7] = 24 h, 10 µM, compound concentration 10 uM, replicate 1
[8] = 24 h, 10 µM, compound concentration 10 uM, replicate 2
[9] = 48 h, 1 µM, compound concentration 1 uM, replicate 1
[10] = 48 h, 1 µM, compound concentration 1 uM, replicate 2
[11] = 48 h, 10 µM, compound concentration 10 uM, replicate 1
[12] = 48 h, 10 µM, compound concentration 10 uM, replicate 2

CN[C@@H](C)C(=O)N[C@H](C(=O)N1CCC[C@H]1C(=O)Nc1snnc1-c1ccccc1)C1CCCCC1 [GDC-0152]
Population Apoptotic (%) [1]: 31%
Population Fragmented Nuclei (%) [1]: 5%
Population Healthy Nuclei (%) [1]: 78%
Population Hoechst High Intensity Objects (%) [1]: 5%
Population Membrane Permeable-Phenotype (%) [1]: 0%
Population Mitochondria Different-Phenotype (%) [1]: 41%
Population Mitotic Cells (%) [1]: 68%
Population Normal (%) [1]: 94%
Population Pyknosed Nuclei (%) [1]: 15%
Population Tubulin-Different-Phenotype (%) [1]: 35%
Total Cell Count [1]: 444
Population Apoptotic (%) [2]: 60%
Population Healthy Nuclei (%) [2]: 79%
Population Hoechst High Intensity Objects (%) [2]: 7%
Population Mitochondria Different-Phenotype (%) [2]: 62%
Population Mitotic Cells (%) [2]: 39%
Population Normal (%) [2]: 92%
Population Pyknosed Nuclei (%) [2]: 14%
Population Tubulin-Different-Phenotype (%) [2]: 26%
Total Cell Count [2]: 314
Population Apoptotic (%) [3]: 50%
Population Fragmented Nuclei (%) [3]: 6%
Population Healthy Nuclei (%) [3]: 73%
Population Hoechst High Intensity Objects (%) [3]: 13%
Population Membrane Permeable-Phenotype (%) [3]: 0%
Population Mitochondria Different-Phenotype (%) [3]: 78%
Population Mitotic Cells (%) [3]: 49%
Population Normal (%) [3]: 86%
Population Pyknosed Nuclei (%) [3]: 20%
Population Tubulin-Different-Phenotype (%) [3]: 78%
Total Cell Count [3]: 362
Population Apoptotic (%) [4]: 72%
Population Fragmented Nuclei (%) [4]: 7%
Population Hoechst High Intensity Objects (%) [4]: 20%
Population Mitochondria Different-Phenotype (%) [4]: 89%
Population Mitotic Cells (%) [4]: 28%
Population Normal (%) [4]: 80%
Population Pyknosed Nuclei (%) [4]: 18%
Population Tubulin-Different-Phenotype (%) [4]: 72%
Total Cell Count [4]: 330
Population Apoptotic (%) [5]: 30%
Population Fragmented Nuclei (%) [5]: 8%
Population Healthy Nuclei (%) [5]: 80%
Population Hoechst High Intensity Objects (%) [5]: 4%
Population Membrane Permeable-Phenotype (%) [5]: 1%
Population Mitochondria Different-Phenotype (%) [5]: 28%
Population Mitotic Cells (%) [5]: 69%
Population Normal (%) [5]: 95%
Population Pyknosed Nuclei (%) [5]: 10%
Population Tubulin-Different-Phenotype (%) [5]: 23%
Total Cell Count [5]: 601
Population Apoptotic (%) [6]: 38%
Population Fragmented Nuclei (%) [6]: 5%
Population Healthy Nuclei (%) [6]: 82%
Population Hoechst High Intensity Objects (%) [6]: 6%
Population Membrane Permeable-Phenotype (%) [6]: 0%
Population Mitochondria Different-Phenotype (%) [6]: 53%
Population Mitotic Cells (%) [6]: 61%
Population Normal (%) [6]: 93%
Population Pyknosed Nuclei (%) [6]: 12%
Population Tubulin-Different-Phenotype (%) [6]: 22%
Total Cell Count [6]: 387
Population Apoptotic (%) [7]: 45%
Population Fragmented Nuclei (%) [7]: 10%
Population Healthy Nuclei (%) [7]: 71%
Population Hoechst High Intensity Objects (%) [7]: 7%
Population Membrane Permeable-Phenotype (%) [7]: 0%
Population Mitochondria Different-Phenotype (%) [7]: 74%
Population Mitotic Cells (%) [7]: 54%
Population Normal (%) [7]: 92%
Population Pyknosed Nuclei (%) [7]: 17%
Population Tubulin-Different-Phenotype (%) [7]: 69%
Total Cell Count [7]: 454
Population Apoptotic (%) [8]: 60%
Population Fragmented Nuclei (%) [8]: 12%
Population Healthy Nuclei (%) [8]: 68%
Population Hoechst High Intensity Objects (%) [8]: 21%
Population Mitochondria Different-Phenotype (%) [8]: 80%
Population Mitotic Cells (%) [8]: 40%
Population Normal (%) [8]: 78%
Population Pyknosed Nuclei (%) [8]: 19%
Population Tubulin-Different-Phenotype (%) [8]: 58%
Total Cell Count [8]: 400
Population Apoptotic (%) [9]: 31%
Population Fragmented Nuclei (%) [9]: 12%
Population Healthy Nuclei (%) [9]: 78%
Population Hoechst High Intensity Objects (%) [9]: 4%
Population Membrane Permeable-Phenotype (%) [9]: 1%
Population Mitochondria Different-Phenotype (%) [9]: 22%
Population Mitotic Cells (%) [9]: 68%
Population Normal (%) [9]: 95%
Population Pyknosed Nuclei (%) [9]: 9%
Population Tubulin-Different-Phenotype (%) [9]: 16%
Total Cell Count [9]: 928
Population Apoptotic (%) [10]: 40%
Population Fragmented Nuclei (%) [10]: 10%
Population Healthy Nuclei (%) [10]: 82%
Population Hoechst High Intensity Objects (%) [10]: 3%
Population Mitochondria Different-Phenotype (%) [10]: 29%
Population Mitotic Cells (%) [10]: 60%
Population Normal (%) [10]: 96%
Population Pyknosed Nuclei (%) [10]: 6%
Total Cell Count [10]: 603
Population Apoptotic (%) [11]: 47%
Population Fragmented Nuclei (%) [11]: 12%
Population Healthy Nuclei (%) [11]: 73%
Population Hoechst High Intensity Objects (%) [11]: 16%
Population Membrane Permeable-Phenotype (%) [11]: 0%
Population Mitochondria Different-Phenotype (%) [11]: 74%
Population Mitotic Cells (%) [11]: 52%
Population Normal (%) [11]: 83%
Population Pyknosed Nuclei (%) [11]: 13%
Population Tubulin-Different-Phenotype (%) [11]: 55%
Total Cell Count [11]: 538
Population Apoptotic (%) [12]: 60%
Population Healthy Nuclei (%) [12]: 70%
Population Hoechst High Intensity Objects (%) [12]: 21%
Population Mitochondria Different-Phenotype (%) [12]: 76%
Population Mitotic Cells (%) [12]: 39%
Population Normal (%) [12]: 78%
Population Pyknosed Nuclei (%) [12]: 17%
Population Tubulin-Different-Phenotype (%) [12]: 52%
Total Cell Count [12]: 417

From ChEMBL document CHEMBL5058577, “EUbOPEN Chemogenomics Library 2 (Multiplex)” (2022)
